Assay results of several laboratories.
Protocols differ between the studies behind these lines.
SLC6A4: Sodium-dependent serotonin transporter (SLC6A4, Homo sapiens, UniProt P31645)
DRD1: D(1A) dopamine receptor (DRD1, Homo sapiens, UniProt P21728)
rep papain-like protease: Replicase polyprotein 1ab, papain-like protease (rep, Porcine epidemic diarrhea virus, UniProt P0C6Y4)
rep main protease: Replicase polyprotein 1ab, main protease (rep, Porcine epidemic diarrhea virus, UniProt P0C6Y4)

Compound | target | read-out | mode | method | concentration | inhibition [%]
Cc1cc(O)c(-c2ccc([C@@H](C)CN(C)C)cc2)c2c1[nH]c(=O)c1sccc12 | STE20-related kinase adapter protein alpha (STRADA, Homo sapiens, UniProt Q7RTN6) | enzyme activity | inhibitor | – | 0.1 µM | 14.8
CCOC(=O)[C@@]12C[C@@H]1[C@@H](n1cnc3c(NCCCCc4ccccc4)nc(C#Cc4ccc(Cl)s4)nc31)[C@H](O)[C@@H]2O | SLC6A4 | ligand displacement | – | radioligand | 10 µM | 16
Cc1cc(F)cc2c(CCC(=O)N[C@@H]3C(=O)NC[C@H]3O)c(-c3ccc(F)cc3)[nH]c12 | SLC6A4 | cell-free assay | – | – | 10 µM | 8
CCN1/C(=C/C(C)=O)Sc2ccc(F)cc21 | DRD1 | ligand displacement | – | radioligand | 10 µM | 7.04
C#Cc1cc(-c2cc(Nc3nc(N[C@@H](C)c4ccc(F)cn4)ncc3Cl)n[nH]2)ccc1C=O | Rhodopsin kinase GRK7 (GRK7, Homo sapiens, UniProt Q8WTQ7) | enzyme activity | inhibitor | – | 0.2 µM | 63
O=C(NCc1cc(O)c(O)c(Br)c1)c1ccc2ccccc2n1 | rep papain-like protease | enzyme activity | inhibitor | FRET | 10 µM | 45.5
CCOC(=O)[C@@]12C[C@@H]1[C@@H](n1ccc3c(NCCCCCCCc4ccccc4)nc(C#Cc4ccccc4)nc31)[C@H](O)[C@@H]2O | SLC6A4 | ligand displacement | – | radioligand | 10 µM | 32
O=C(NCc1cc(O)c(O)c(Br)c1)c1ccccc1 | rep main protease | enzyme activity | inhibitor | FRET | 10 µM | 74.8
CCOC(=O)[C@@]12C[C@@H]1[C@@H](n1cnc3c(NCc4cccc(Cl)c4)nc(I)nc31)[C@H](O)[C@@H]2O | SLC6A4 | ligand displacement | – | radioligand | 10 µM | -5
COc1cc(CNC(=O)c2cccc(OC(C)=O)c2C)cc(Br)c1OC | rep papain-like protease | enzyme activity | inhibitor | FRET | 10 µM | 14.1
CNC(=O)[C@@]12C[C@@H]1[C@@H](n1cnc3c(Nc4ccccc4)nc(C#Cc4ccc(Cl)s4)nc31)[C@H](O)[C@@H]2O | SLC6A4 | ligand displacement | – | radioligand | 10 µM | 11
O=C(NCc1cc(O)c(O)c(Br)c1)c1cccc(Br)c1 | rep main protease | enzyme activity | inhibitor | FRET | 10 µM | 98.4
NC/C(=C\F)COc1cccc(Cn2c(=S)[nH]c(=O)c3[nH]cnc32)c1 | DRD1 | ligand displacement | – | radioligand | 10 µM | < 50
COc1cc(CNC(=O)c2cc3ccccc3n2C)cc(Br)c1OC | rep papain-like protease | enzyme activity | inhibitor | FRET | 10 µM | 13
N#C[C@@]12C[C@@H]1[C@@H](n1cnc3c(Nc4ccccc4)nc(C#Cc4ccc(Cl)s4)nc31)[C@H](O)[C@@H]2O | SLC6A4 | ligand displacement | – | radioligand | 10 µM | 12
